Experiments:
[1] = test system: Staphylococcus aureus; assay: Logarithmic survival of methicillin-resistant Staphylococcus aureus 110 at 0.1 uM after 10 mins and irradiated with white light at the fluence rate of 50 mW/cm2 relative to control; type: functional; conditions: light or radiation study
[2] = test system: Staphylococcus aureus; assay: Logarithmic survival of methicillin-resistant Staphylococcus aureus 110 at 2.5 uM after 10 mins and irradiated with white light at the fluence rate of 50 mW/cm2 for 30 mins relative to control; type: functional; conditions: light or radiation study
Method in brief: (§1)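 MRSA 110 grown aerobically at 37 °C on BHA. Stationary-phase cells were taken into BHI, washed twice in PBS and diluted to OD650 ~0.7 (10^8 to 10^9 cells/mL). Suspensions were held with photosensitizer for 10 min in the dark at room temperature, then given white light for 30 min. Cells were serially diluted, plated on BHA and counted after 16–20 h at 37 °C. Survival = cfu ÷ cfu of photosensitizer-free controls.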

[3] = test system: Staphylococcus aureus; assay: Logarithmic survival of methicillin-resistant Staphylococcus aureus 110 at 0.1 uM after 10 mins and irradiated with white light at the fluence rate of 50 mW/cm2 for 5 mins relative to control; type: functional; conditions: light or radiation study
Method in brief: (§2)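 S. aureus ATCC 25923 or MRSA 110 (PBS-washed, 10^8 to 10^9 cells/mL) were incubated with 0.1 μM photosensitizer for 10 min in the dark at room temperature. They were then irradiated with white light at 50 mW/cm² for varying times up to 30 min. Survival was read as cfu on BHA and divided by cfu of controls without photosensitizer.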

[4] = test system: Staphylococcus aureus; assay: Logarithmic survival of Staphylococcus aureus ATCC 25923 at 5 uM after 10 mins and irradiated with white light at the fluence rate of 50 mW/cm2 for 30 mins relative to control; type: functional; conditions: ATCC 25923, light or radiation study
Method in brief: (§3)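 Strains grown aerobically at 37 °C on brain heart agar; stationary-phase cells washed twice in PBS and adjusted to OD650 ca. 0.7 (10^8 to 10^9 cells/mL). Cells incubated with photosensitizer at various concentrations for 10 min in the dark at room temperature, then irradiated with white light at 50 mW/cm² for 30 min. Survivors counted as cfu on BHA after 16–20 h at 37 °C, expressed relative to no-photosensitizer controls. Dark controls were run without irradiation.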

[5] = test system: Staphylococcus aureus; assay: Logarithmic survival of methicillin-resistant Staphylococcus aureus 110 at 0.01 uM after 10 mins and irradiated with white light at the fluence rate of 50 mW/cm2 for 30 mins relative to control; type: functional; conditions: light or radiation study; method in brief: as §3
[6] = test system: Escherichia coli; assay: Logarithmic survival of Escherichia coli O4 at 10 uM after 10 mins and irradiated with white light at the fluence rate of 50 mW/cm2 for 30 mins relative to control; type: functional; conditions: O4, light or radiation study; method in brief: as §3
[7] = test system: Staphylococcus aureus; assay: Logarithmic survival of methicillin-resistant Staphylococcus aureus 110 at 0.1 uM after 10 mins and irradiated with white light at the fluence rate of 50 mW/cm2 for 2.5 mins relative to control; type: functional; conditions: light or radiation study; method in brief: as §2
[8] = test system: Staphylococcus aureus; assay: Logarithmic survival of Staphylococcus aureus ATCC 25923 at 0.25 uM after 10 mins and irradiated with white light at the fluence rate of 50 mW/cm2 for 30 mins relative to control; type: functional; conditions: ATCC 25923, light or radiation study; method in brief: as §3
[9] = test system: Staphylococcus aureus; assay: Drug uptake per mg of protein in Staphylococcus aureus ATCC 25923 at 10 uM after 10 mins; type: ADME, organism-based; conditions: in vivo
Method in brief: (§4)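 Bacterial suspensions (10^8 to 10^9 cells/mL in PBS) were incubated with porphyrin for 10 min in the dark at room temperature, then centrifuged. The pellet was digested in 2% aqueous SDS. Porphyrin was quantified by spectrofluorimetry and cell protein by modified Lowry assay (BSA standard). Uptake is given as nmol per mg cell protein.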

[10] = test system: Staphylococcus aureus; assay: Logarithmic survival of Staphylococcus aureus ATCC 25923 at 0.01 uM after 10 mins and irradiated with white light at the fluence rate of 50 mW/cm2 for 30 mins relative to control; type: functional; conditions: ATCC 25923, light or radiation study; method in brief: as §3
[11] = test system: Escherichia coli; assay: Drug uptake per mg of protein in Escherichia coli O4 at 10 uM after 10 mins; type: ADME, organism-based; conditions: in vivo; method in brief: as §4
[12] = test system: Escherichia coli; assay: Logarithmic survival of Escherichia coli O4 at 0.01 uM after 10 mins and irradiated with white light at the fluence rate of 50 mW/cm2 for 30 mins relative to control; type: functional; conditions: O4, light or radiation study; method in brief: as §3
[13] = test system: Staphylococcus aureus; assay: Logarithmic survival of methicillin-resistant Staphylococcus aureus 110 at 0.25 uM after 10 mins and irradiated with white light at the fluence rate of 50 mW/cm2 for 30 mins relative to control; type: functional; conditions: light or radiation study; method in brief: as §1
[14] = test system: Staphylococcus aureus; assay: Logarithmic survival of methicillin-resistant Staphylococcus aureus 110 at 10 uM after 10 mins and irradiated with white light at the fluence rate of 50 mW/cm2 for 30 mins relative to control; type: functional; conditions: light or radiation study; method in brief: as §1
[15] = test system: Escherichia coli; assay: Antibacterial activity against Escherichia coli O4 measured as 4 log decrease in survival; type: functional; method in brief: as §3
[16] = test system: Escherichia coli; assay: Logarithmic survival of Escherichia coli O4 at 5 uM after 10 mins and irradiated with white light at the fluence rate of 50 mW/cm2 for 30 mins relative to control; type: functional; conditions: O4, light or radiation study; method in brief: as §3
[17] = test system: Staphylococcus aureus; assay: Logarithmic survival of Staphylococcus aureus ATCC 25923 at 0.5 uM after 10 mins and irradiated with white light at the fluence rate of 50 mW/cm2 for 30 mins relative to control; type: functional; conditions: ATCC 25923, light or radiation study; method in brief: as §3
[18] = test system: Staphylococcus aureus; assay: Drug uptake per mg of protein in methicillin-resistant Staphylococcus aureus 110 at 2.5 uM after 10 mins; type: ADME, organism-based; conditions: in vivo; method in brief: as §4
[19] = test system: Escherichia coli; assay: Logarithmic survival of Escherichia coli O4 at 1 uM after 10 mins and irradiated with white light at the fluence rate of 50 mW/cm2 for 30 mins relative to control; type: functional; conditions: O4, light or radiation study; method in brief: as §3
[20] = test system: Staphylococcus aureus; assay: Logarithmic survival of methicillin-resistant Staphylococcus aureus 110 at 0.5 uM after 10 mins and irradiated with white light at the fluence rate of 50 mW/cm2 for 30 mins relative to control; type: functional; conditions: light or radiation study; method in brief: as §1
[21] = test system: Staphylococcus aureus; assay: Logarithmic survival of Staphylococcus aureus ATCC 25923 at 0.1 uM after 10 mins and irradiated with white light at the fluence rate of 50 mW/cm2 relative to control; type: functional; conditions: ATCC 25923, light or radiation study; method in brief: as §2
[22] = Photostability after irradiation with white light at the fluence rate of 50 mW/cm2 for 5 mins; type: ADME; conditions: read-out: Stability
[23] = test system: Staphylococcus aureus; assay: Logarithmic survival of Staphylococcus aureus ATCC 25923 at 0.1 uM after 10 mins and irradiated with white light at the fluence rate of 50 mW/cm2 for 10 mins relative to control; type: functional; conditions: ATCC 25923, light or radiation study; method in brief: as §2
[24] = test system: Staphylococcus aureus; assay: Drug uptake per mg of protein in Staphylococcus aureus ATCC 25923 at 5 uM after 10 mins; type: ADME, organism-based; conditions: in vivo; method in brief: as §4
[25] = Photostability after irradiation with white light at the fluence rate of 50 mW/cm2 for 20 mins; type: ADME; conditions: read-out: Stability
[26] = test system: Staphylococcus aureus; assay: Logarithmic survival of methicillin-resistant Staphylococcus aureus 110 at 0.1 uM after 10 mins and irradiated with white light at the fluence rate of 50 mW/cm2 for 20 mins relative to control; type: functional; conditions: light or radiation study; method in brief: as §2
[27] = Photostability after irradiation with white light at the fluence rate of 50 mW/cm2 for 30 mins; type: ADME; conditions: read-out: Stability
[28] = Photostability after irradiation with white light at the fluence rate of 50 mW/cm2 for 1 min; type: ADME; conditions: read-out: Stability
[29] = test system: Staphylococcus aureus; assay: Logarithmic survival of methicillin-resistant Staphylococcus aureus 110 at 0.1 uM after 10 mins and irradiated with white light at the fluence rate of 50 mW/cm2 for 10 mins relative to control; type: functional; conditions: light or radiation study; method in brief: as §2
[30] = test system: Escherichia coli; assay: Drug uptake per mg of protein in Escherichia coli O4 at 5 uM after 10 mins; type: ADME, organism-based; conditions: in vivo; method in brief: as §4
[31] = test system: Staphylococcus aureus; assay: Drug uptake per mg of protein in methicillin-resistant Staphylococcus aureus 110 at 0.1 uM after 10 mins; type: ADME, organism-based; conditions: in vivo; method in brief: as §4

Row | Structure (SMILES) | survival at 0.1 µM [1] | survival at 2.5 µM [2] | survival at 0.1 µM [3] | survival at 5 µM [4] | log survival at 0.01 µM [5] | survival at 10 µM [6] | survival at 0.1 µM [7] | survival at 0.25 µM [8] | Drug uptake [9] | survival at 0.01 µM [10] | Drug uptake [11] | survival at 0.01 µM [12] | survival at 0.25 µM [13] | survival at 10 µM [14] | Activity [15] | survival at 5 µM [16] | survival at 0.5 µM [17] | Drug uptake [18] | survival at 1 µM [19] | survival at 0.5 µM [20] | other results
1 | C[n+]1ccc(-c2c3nc(c(-c4cc[n+](C)cc4)c4ccc([nH]4)c(-c4cc[n+](C)cc4)c4nc(c(-c5ccc(C(=O)O)cc5)c5ccc2[nH]5)C=C4)C=C3)cc1.[I-].[I-].[I-] | 1.95 | -2.13 | 1.87 | -3.06% | 2 log10 % | -4.36 | 1.84 | 1.56 | 17 nmol/mg | 2 | 6.88 nmol/mg | 2 | 1.68% | -2.7 | 5 µM | -2.57 | -0.42 | 7.69 nmol/mg | 0.68 | 1.33% | survival at 0.1 µM [21]: 0.82; remaining at 5 min [22]: 83%; survival at 0.1 µM [23]: -0.42; Drug uptake [24]: 9.97 nmol/mg; remaining at 20 min [25]: 72%; survival at 0.1 µM [26]: 1.79; remaining at 0.5 h [27]: 67%; remaining at 1 min [28]: 93%; survival at 0.1 µM [29]: 1.7; Drug uptake [30]: 4.35 nmol/mg
2 | O=C(O)c1ccc(-c2c3nc(c(-c4ccncc4)c4ccc([nH]4)c(-c4ccncc4)c4nc(c(-c5ccncc5)c5ccc2[nH]5)C=C4)C=C3)cc1 [PORPHIRIN] | 1.89 | -3.11 | 1.61 | -3.73% | 2 log10 % | -4.06 | 1.8 | -1.9 | 187 nmol/mg | 2 | 163 nmol/mg | 2 | -1.39% | -3.35 | 10 µM | 1.6 | -2.39 | 47 nmol/mg | 1.72 | -1.58% | survival at 0.1 µM [21]: 1.91; remaining at 5 min [22]: 96%; survival at 0.1 µM [23]: -2.07; Drug uptake [24]: 81.4 nmol/mg; remaining at 20 min [25]: 90%; survival at 0.1 µM [26]: -0.6; Drug uptake [31]: 1.5 nmol/mg; remaining at 0.5 h [27]: 85%; remaining at 1 min [28]: 99%; survival at 0.1 µM [29]: 0.98; Drug uptake [30]: 85.6 nmol/mg
